Source: ChEMBL document CHEMBL5058577, “EUbOPEN Chemogenomics Library 2 (Multiplex)” (2022)

Test system: Fibroblast
Assay: Multiplex assay against human fibroblast
Format: toxicity, cell-based
In short: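 At seeding, live cells were stained with Hoechst33342, BioTracker Green Microtubule Cytoskeleton Dye, MitoTracker Red and Annexin V Alexa Fluor 680. After compound addition they were imaged on a CQ1 microscope at 37°C and 5% CO2, and CellPathfinder machine-learning gating sorted them into Hoechst high-intensity objects or normal cells, with normal cells further split into healthy, pyknosed or fragmented nuclei and pyknosed cells into mitotic or apoptotic. Tubulin, mitochondrial-mass and membrane-permeability phenotypes are given as per cents of cells with healthy nuclei.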

[1] = 12 h, 1 µM, compound concentration 1 uM, replicate 1
[2] = 12 h, 1 µM, compound concentration 1 uM, replicate 2
[3] = 12 h, 10 µM, compound concentration 10 uM, replicate 1
[4] = 12 h, 10 µM, compound concentration 10 uM, replicate 2
[5] = 24 h, 1 µM, compound concentration 1 uM, replicate 1
[6] = 24 h, 1 µM, compound concentration 1 uM, replicate 2
[7] = 24 h, 10 µM, compound concentration 10 uM, replicate 1
[8] = 24 h, 10 µM, compound concentration 10 uM, replicate 2
[9] = 48 h, 1 µM, compound concentration 1 uM, replicate 1
[10] = 48 h, 1 µM, compound concentration 1 uM, replicate 2
[11] = 48 h, 10 µM, compound concentration 10 uM, replicate 1
[12] = 48 h, 10 µM, compound concentration 10 uM, replicate 2

COc1ccc2[nH]c(I)c(CCNC(C)=O)c2c1 [IODOMELATONIN]
Population Apoptotic (%) [1]: 53%
Population Fragmented Nuclei (%) [1]: 15%
Population Healthy Nuclei (%) [1]: 64%
Population Hoechst High Intensity Objects (%) [1]: 2%
Population Membrane Permeable-Phenotype (%) [1]: 4%
Population Mitochondria Different-Phenotype (%) [1]: 4%
Population Mitotic Cells (%) [1]: 46%
Population Normal (%) [1]: 97%
Population Pyknosed Nuclei (%) [1]: 19%
Population Tubulin-Different-Phenotype (%) [1]: 28%
Total Cell Count [1]: 137
Population Apoptotic (%) [2]: 32%
Population Fragmented Nuclei (%) [2]: 23%
Population Healthy Nuclei (%) [2]: 60%
Population Hoechst High Intensity Objects (%) [2]: 5%
Population Membrane Permeable-Phenotype (%) [2]: 7%
Population Mitochondria Different-Phenotype (%) [2]: 3%
Population Mitotic Cells (%) [2]: 68%
Population Normal (%) [2]: 94%
Population Pyknosed Nuclei (%) [2]: 15%
Population Tubulin-Different-Phenotype (%) [2]: 33%
Total Cell Count [2]: 173
Population Apoptotic (%) [3]: 35%
Population Fragmented Nuclei (%) [3]: 14%
Population Healthy Nuclei (%) [3]: 64%
Population Hoechst High Intensity Objects (%) [3]: 2%
Population Membrane Permeable-Phenotype (%) [3]: 2%
Population Mitochondria Different-Phenotype (%) [3]: 6%
Population Mitotic Cells (%) [3]: 64%
Population Normal (%) [3]: 97%
Population Pyknosed Nuclei (%) [3]: 21%
Population Tubulin-Different-Phenotype (%) [3]: 20%
Total Cell Count [3]: 148
Population Apoptotic (%) [4]: 30%
Population Fragmented Nuclei (%) [4]: 38%
Population Healthy Nuclei (%) [4]: 44%
Population Hoechst High Intensity Objects (%) [4]: 3%
Population Membrane Permeable-Phenotype (%) [4]: 5%
Population Mitochondria Different-Phenotype (%) [4]: 0%
Population Mitotic Cells (%) [4]: 69%
Population Normal (%) [4]: 96%
Population Pyknosed Nuclei (%) [4]: 17%
Population Tubulin-Different-Phenotype (%) [4]: 43%
Total Cell Count [4]: 157
Population Apoptotic (%) [5]: 62%
Population Fragmented Nuclei (%) [5]: 16%
Population Healthy Nuclei (%) [5]: 63%
Population Hoechst High Intensity Objects (%) [5]: 0%
Population Membrane Permeable-Phenotype (%) [5]: 0%
Population Mitochondria Different-Phenotype (%) [5]: 7%
Population Mitotic Cells (%) [5]: 37%
Population Normal (%) [5]: 99%
Population Pyknosed Nuclei (%) [5]: 20%
Population Tubulin-Different-Phenotype (%) [5]: 27%
Total Cell Count [5]: 134
Population Apoptotic (%) [6]: 57%
Population Fragmented Nuclei (%) [6]: 26%
Population Healthy Nuclei (%) [6]: 57%
Population Hoechst High Intensity Objects (%) [6]: 5%
Population Membrane Permeable-Phenotype (%) [6]: 6%
Population Mitotic Cells (%) [6]: 42%
Population Normal (%) [6]: 94%
Population Pyknosed Nuclei (%) [6]: 15%
Population Tubulin-Different-Phenotype (%) [6]: 39%
Total Cell Count [6]: 176
Population Apoptotic (%) [7]: 35%
Population Fragmented Nuclei (%) [7]: 16%
Population Healthy Nuclei (%) [7]: 58%
Population Hoechst High Intensity Objects (%) [7]: 2%
Population Membrane Permeable-Phenotype (%) [7]: 1%
Population Mitochondria Different-Phenotype (%) [7]: 4%
Population Mitotic Cells (%) [7]: 64%
Population Normal (%) [7]: 97%
Population Pyknosed Nuclei (%) [7]: 24%
Population Tubulin-Different-Phenotype (%) [7]: 30%
Total Cell Count [7]: 143
Population Apoptotic (%) [8]: 24%
Population Fragmented Nuclei (%) [8]: 38%
Population Healthy Nuclei (%) [8]: 41%
Population Hoechst High Intensity Objects (%) [8]: 4%
Population Membrane Permeable-Phenotype (%) [8]: 10%
Population Mitochondria Different-Phenotype (%) [8]: 1%
Population Mitotic Cells (%) [8]: 75%
Population Normal (%) [8]: 95%
Population Pyknosed Nuclei (%) [8]: 20%
Population Tubulin-Different-Phenotype (%) [8]: 40%
Total Cell Count [8]: 149
Population Apoptotic (%) [9]: 76%
Population Fragmented Nuclei (%) [9]: 16%
Population Healthy Nuclei (%) [9]: 64%
Population Hoechst High Intensity Objects (%) [9]: 3%
Population Membrane Permeable-Phenotype (%) [9]: 0%
Population Mitochondria Different-Phenotype (%) [9]: 4%
Population Mitotic Cells (%) [9]: 23%
Population Normal (%) [9]: 96%
Population Pyknosed Nuclei (%) [9]: 18%
Population Tubulin-Different-Phenotype (%) [9]: 22%
Total Cell Count [9]: 147
Population Apoptotic (%) [10]: 42%
Population Fragmented Nuclei (%) [10]: 30%
Population Healthy Nuclei (%) [10]: 55%
Population Hoechst High Intensity Objects (%) [10]: 4%
Population Membrane Permeable-Phenotype (%) [10]: 5%
Population Mitochondria Different-Phenotype (%) [10]: 0%
Population Mitotic Cells (%) [10]: 57%
Population Normal (%) [10]: 95%
Population Pyknosed Nuclei (%) [10]: 13%
Population Tubulin-Different-Phenotype (%) [10]: 40%
Total Cell Count [10]: 163
Population Apoptotic (%) [11]: 60%
Population Fragmented Nuclei (%) [11]: 29%
Population Healthy Nuclei (%) [11]: 56%
Population Hoechst High Intensity Objects (%) [11]: 7%
Population Membrane Permeable-Phenotype (%) [11]: 1%
Population Mitochondria Different-Phenotype (%) [11]: 1%
Population Mitotic Cells (%) [11]: 40%
Population Normal (%) [11]: 92%
Population Pyknosed Nuclei (%) [11]: 13%
Population Tubulin-Different-Phenotype (%) [11]: 22%
Total Cell Count [11]: 159
Population Apoptotic (%) [12]: 38%
Population Fragmented Nuclei (%) [12]: 48%
Population Healthy Nuclei (%) [12]: 38%
Population Hoechst High Intensity Objects (%) [12]: 2%
Population Membrane Permeable-Phenotype (%) [12]: 10%
Population Mitochondria Different-Phenotype (%) [12]: 5%
Population Mitotic Cells (%) [12]: 61%
Population Normal (%) [12]: 98%
Population Pyknosed Nuclei (%) [12]: 12%
Population Tubulin-Different-Phenotype (%) [12]: 57%
Total Cell Count [12]: 150
